Experimental data: ChEMBL document CHEMBL2331542, “Synthesis and in vitro antibacterial activity of quinolone/naphthyridone derivatives containing 3-alkoxyimino-4-(methyl)aminopiperidine scaffolds” (2013)
Values after ≈ are worked out from the molar mass of the structure shown.

What follows are molecules tested on Escherichia coli (assay: Antibacterial activity against extended-spectrum beta-lactamase-producing Escherichia coli isolate 12-4).
Type: functional
In short: (§1)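 MIC determined in vitro by a standard technique and defined as the lowest compound concentration giving complete inhibition of bacterial growth. The Gram-positive and Gram-negative panels were tested alongside gemifloxacin, levofloxacin and ciprofloxacin reference drugs.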

Row | Structure (SMILES) | MIC [µg/mL]
1 | CNC1CCN(c2c(F)cc3c(=O)c(C(=O)O)cn(C4CC4)c3c2OC)C/C1=N\OC (stereo unspecified) | 32 (≈ 74 µM)

What follows are molecules tested on Escherichia coli (assay: Antibacterial activity against extended-spectrum beta-lactamase-producing Escherichia coli isolate 12-2).
Type: functional
In short: as §1

Row | Structure (SMILES) | MIC [µg/mL]
2 | CNC1CCN(c2c(F)cc3c(=O)c(C(=O)O)cn(C4CC4)c3c2OC)C/C1=N\OC (stereo unspecified) | > 128

What follows are molecules tested on Escherichia coli (assay: Antibacterial activity against extended-spectrum beta-lactamase-producing Escherichia coli isolate 12-1).
Type: functional
In short: as §1

Row | Structure (SMILES) | MIC [µg/mL]
3 | CNC1CCN(c2c(F)cc3c(=O)c(C(=O)O)cn(C4CC4)c3c2OC)C/C1=N\OC (stereo unspecified) | > 128

What follows are molecules tested on Escherichia coli (assay: Antibacterial activity against Escherichia coli isolate 12-5).
Type: functional
In short: as §1

Row | Structure (SMILES) | MIC [µg/mL]
4 | CNC1CCN(c2c(F)cc3c(=O)c(C(=O)O)cn(C4CC4)c3c2OC)C/C1=N\OC (stereo unspecified) | 128 (≈ 296 µM)

What follows are molecules tested on Escherichia coli (assay: Antibacterial activity against Escherichia coli isolate 12-4).
Type: functional
In short: as §1

Row | Structure (SMILES) | MIC [µg/mL]
5 | CNC1CCN(c2c(F)cc3c(=O)c(C(=O)O)cn(C4CC4)c3c2OC)C/C1=N\OC (stereo unspecified) | > 128

These molecules were tested on Escherichia coli (assay: Antibacterial activity against Escherichia coli isolate 12-1).
Type: functional
In short: as §1

Row | Structure (SMILES) | MIC [µg/mL]
6 | CNC1CCN(c2c(F)cc3c(=O)c(C(=O)O)cn(C4CC4)c3c2OC)C/C1=N\OC (stereo unspecified) | 4 (≈ 9.25 µM)

The molecules below were run on Escherichia coli (assay: Antibacterial activity against Escherichia coli ATCC 25922).
Type: functional
In short: as §1

Row | Structure (SMILES) | MIC [µg/mL]
7 | CNC1CCN(c2c(F)cc3c(=O)c(C(=O)O)cn(C4CC4)c3c2OC)C/C1=N\OC (stereo unspecified) | 0.125 (≈ 0.289 µM)

These molecules were tested on Streptococcus pneumoniae (assay: Antibacterial activity against Streptococcus pneumoniae isolate 12-5).
Type: functional
In short: as §1

Row | Structure (SMILES) | MIC [µg/mL]
8 | CNC1CCN(c2c(F)cc3c(=O)c(C(=O)O)cn(C4CC4)c3c2OC)C/C1=N\OC (stereo unspecified) | 0.125 (≈ 0.289 µM)

The molecules below were run on Streptococcus pneumoniae (assay: Antibacterial activity against Streptococcus pneumoniae isolate 12-2).
Type: functional
In short: as §1

Row | Structure (SMILES) | MIC [µg/mL]
9 | CNC1CCN(c2c(F)cc3c(=O)c(C(=O)O)cn(C4CC4)c3c2OC)C/C1=N\OC (stereo unspecified) | 0.125 (≈ 0.289 µM)

These molecules were tested on Staphylococcus epidermidis (assay: Antibacterial activity against methicillin-resistant Staphylococcus epidermidis isolate 12-35).
Type: functional
In short: (§2)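 MIC determined in vitro by standard techniques, defined as the lowest compound concentration giving complete inhibition of bacterial growth. Gemifloxacin, levofloxacin and ciprofloxacin were tested alongside as reference drugs.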

Row | Structure (SMILES) | MIC [µg/mL]
10 | CNC1CCN(c2c(F)cc3c(=O)c(C(=O)O)cn(C4CC4)c3c2OC)C/C1=N\OC (stereo unspecified) | 0.06 (≈ 0.139 µM)

Each molecule was assayed on Staphylococcus epidermidis (assay: Antibacterial activity against methicillin-resistant Staphylococcus epidermidis isolate 12-33).
Type: functional
In short: as §2

Row | Structure (SMILES) | MIC [µg/mL]
11 | CNC1CCN(c2c(F)cc3c(=O)c(C(=O)O)cn(C4CC4)c3c2OC)C/C1=N\OC (stereo unspecified) | 0.125 (≈ 0.289 µM)

These molecules were tested on Staphylococcus epidermidis (assay: Antibacterial activity against methicillin-resistant Staphylococcus epidermidis isolate 12-5).
Type: functional
In short: as §2

Row | Structure (SMILES) | MIC [µg/mL]
12 | CNC1CCN(c2c(F)cc3c(=O)c(C(=O)O)cn(C4CC4)c3c2OC)C/C1=N\OC (stereo unspecified) | 0.06 (≈ 0.139 µM)

Each molecule was assayed on Staphylococcus epidermidis (assay: Antibacterial activity against methicillin-sensitive Staphylococcus epidermidis isolate 12-3).
Type: functional
In short: as §1

Row | Structure (SMILES) | MIC [µg/mL]
13 | CNC1CCN(c2c(F)cc3c(=O)c(C(=O)O)cn(C4CC4)c3c2OC)C/C1=N\OC (stereo unspecified) | 0.25 (≈ 0.578 µM)

Each molecule was assayed on Staphylococcus epidermidis (assay: Antibacterial activity against methicillin-sensitive Staphylococcus epidermidis isolate 12-2).
Type: functional
In short: as §1

Row | Structure (SMILES) | MIC [µg/mL]
14 | CNC1CCN(c2c(F)cc3c(=O)c(C(=O)O)cn(C4CC4)c3c2OC)C/C1=N\OC (stereo unspecified) | 0.5 (≈ 1.16 µM)

What follows are molecules tested on Staphylococcus epidermidis (assay: Antibacterial activity against methicillin-sensitive Staphylococcus epidermidis isolate 12-1).
Type: functional
In short: as §1

Row | Structure (SMILES) | MIC [µg/mL]
15 | CNC1CCN(c2c(F)cc3c(=O)c(C(=O)O)cn(C4CC4)c3c2OC)C/C1=N\OC (stereo unspecified) | 0.25 (≈ 0.578 µM)

Each molecule was assayed on Staphylococcus aureus (assay: Antibacterial activity against methicillin-resistant Staphylococcus aureus isolate 12-15).
Type: functional
In short: as §2

Row | Structure (SMILES) | MIC [µg/mL]
16 | CNC1CCN(c2c(F)cc3c(=O)c(C(=O)O)cn(C4CC4)c3c2OC)C/C1=N\OC (stereo unspecified) | 0.25 (≈ 0.578 µM)

What follows are molecules tested on Staphylococcus aureus (assay: Antibacterial activity against methicillin-resistant Staphylococcus aureus isolate 12-13).
Type: functional
In short: as §2

Row | Structure (SMILES) | MIC [µg/mL]
17 | CNC1CCN(c2c(F)cc3c(=O)c(C(=O)O)cn(C4CC4)c3c2OC)C/C1=N\OC (stereo unspecified) | 0.25 (≈ 0.578 µM)

The molecules below were run on Staphylococcus aureus (assay: Antibacterial activity against methicillin-resistant Staphylococcus aureus isolate 12-3).
Type: functional
In short: as §2

Row | Structure (SMILES) | MIC [µg/mL]
18 | CNC1CCN(c2c(F)cc3c(=O)c(C(=O)O)cn(C4CC4)c3c2OC)C/C1=N\OC (stereo unspecified) | 0.25 (≈ 0.578 µM)

Each molecule was assayed on Staphylococcus aureus (assay: Antibacterial activity against methicillin-sensitive Staphylococcus aureus isolate 12-10).
Type: functional
In short: as §1

Row | Structure (SMILES) | MIC [µg/mL]
19 | CNC1CCN(c2c(F)cc3c(=O)c(C(=O)O)cn(C4CC4)c3c2OC)C/C1=N\OC (stereo unspecified) | 0.06 (≈ 0.139 µM)

These molecules were tested on Staphylococcus aureus (assay: Antibacterial activity against methicillin-sensitive Staphylococcus aureus isolate 12-7).
Type: functional
In short: as §1

Row | Structure (SMILES) | MIC [µg/mL]
20 | CNC1CCN(c2c(F)cc3c(=O)c(C(=O)O)cn(C4CC4)c3c2OC)C/C1=N\OC (stereo unspecified) | 0.125 (≈ 0.289 µM)

Each molecule was assayed on Staphylococcus aureus (assay: Antibacterial activity against methicillin-sensitive Staphylococcus aureus isolate 12-6).
Type: functional
In short: as §1

Row | Structure (SMILES) | MIC [µg/mL]
21 | CNC1CCN(c2c(F)cc3c(=O)c(C(=O)O)cn(C4CC4)c3c2OC)C/C1=N\OC (stereo unspecified) | 0.06 (≈ 0.139 µM)

These molecules were tested on Staphylococcus aureus (assay: Antibacterial activity against Staphylococcus aureus […]).
Type: functional
In short: as §1

Row | Structure (SMILES) | MIC [µg/mL]
22 | CNC1CCN(c2c(F)cc3c(=O)c(C(=O)O)cn(C4CC4)c3c2OC)C/C1=N\OC (stereo unspecified) | 0.25 (≈ 0.578 µM)

Each molecule was assayed on Pseudomonas aeruginosa (assay: Antibacterial activity against Pseudomonas aeruginosa isolate 12-2).
Type: functional
In short: as §1

Row | Structure (SMILES) | MIC [µg/mL]
23 | CNC1CCN(c2c(F)cc3c(=O)c(C(=O)O)cn(C4CC4)c3c2OC)C/C1=N\OC (stereo unspecified) | 16 (≈ 37 µM)

These molecules were tested on Pseudomonas aeruginosa (assay: Antibacterial activity against Pseudomonas aeruginosa isolate 12-1).
Type: functional
In short: as §1

Row | Structure (SMILES) | MIC [µg/mL]
24 | CNC1CCN(c2c(F)cc3c(=O)c(C(=O)O)cn(C4CC4)c3c2OC)C/C1=N\OC (stereo unspecified) | 16 (≈ 37 µM)

These molecules were tested on Pseudomonas aeruginosa (assay: Antibacterial activity against Pseudomonas aeruginosa ATCC 27853).
Type: functional
In short: as §1

Row | Structure (SMILES) | MIC [µg/mL]
25 | CNC1CCN(c2c(F)cc3c(=O)c(C(=O)O)cn(C4CC4)c3c2OC)C/C1=N\OC (stereo unspecified) | 8 (≈ 18.5 µM)

The molecules below were run on Klebsiella pneumoniae (assay: Antibacterial activity against extended-spectrum beta-lactamase-producing Klebsiella pneumoniae isolate 12-4).
Type: functional
In short: as §1

Row | Structure (SMILES) | MIC [µg/mL]
26 | CNC1CCN(c2c(F)cc3c(=O)c(C(=O)O)cn(C4CC4)c3c2OC)C/C1=N\OC (stereo unspecified) | 0.5 (≈ 1.16 µM)

Each molecule was assayed on Klebsiella pneumoniae (assay: Antibacterial activity against extended-spectrum beta-lactamase-producing Klebsiella pneumoniae isolate 12-2).
Type: functional
In short: as §1

Row | Structure (SMILES) | MIC [µg/mL]
27 | CNC1CCN(c2c(F)cc3c(=O)c(C(=O)O)cn(C4CC4)c3c2OC)C/C1=N\OC (stereo unspecified) | 16 (≈ 37 µM)

Each molecule was assayed on Klebsiella pneumoniae (assay: Antibacterial activity against extended-spectrum beta-lactamase-producing Klebsiella pneumoniae isolate 12-1).
Type: functional
In short: as §1

Row | Structure (SMILES) | MIC [µg/mL]
28 | CNC1CCN(c2c(F)cc3c(=O)c(C(=O)O)cn(C4CC4)c3c2OC)C/C1=N\OC (stereo unspecified) | 16 (≈ 37 µM)

The molecules below were run on Klebsiella pneumoniae (assay: Antibacterial activity against Klebsiella pneumoniae isolate 12-4).
Type: functional
In short: as §1

Row | Structure (SMILES) | MIC [µg/mL]
29 | CNC1CCN(c2c(F)cc3c(=O)c(C(=O)O)cn(C4CC4)c3c2OC)C/C1=N\OC (stereo unspecified) | 0.5 (≈ 1.16 µM)

The molecules below were run on Klebsiella pneumoniae (assay: Antibacterial activity against Klebsiella pneumoniae isolate 12-2).
Type: functional
In short: as §1

Row | Structure (SMILES) | MIC [µg/mL]
30 | CNC1CCN(c2c(F)cc3c(=O)c(C(=O)O)cn(C4CC4)c3c2OC)C/C1=N\OC (stereo unspecified) | 2 (≈ 4.62 µM)

Each molecule was assayed on Klebsiella pneumoniae (assay: Antibacterial activity against Klebsiella pneumoniae isolate 12-1).
Type: functional
In short: as §1

Row | Structure (SMILES) | MIC [µg/mL]
31 | CNC1CCN(c2c(F)cc3c(=O)c(C(=O)O)cn(C4CC4)c3c2OC)C/C1=N\OC (stereo unspecified) | 1 (≈ 2.31 µM)
